According to ChEMBL document CHEMBL1143833, “Concentration-dependent synergy and antagonism within a triple antifungal drug combination against Aspergillus species: analysis by a new response surface model” (Antimicrob Agents Chemother, 2007):
≈ marks a conversion by molar mass, not a printed value.

Key:
Assay type in all cases: functional, organism-based
Aspergillus terreus = assay: Antifungal activity against Aspergillus terreus by broth microdilution method; conditions: for EC50: pooled result: one value given for 3 cell lines, strains, targets or settings
Method in brief: (§1)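 RPMI 1640 with L-glutamine, no bicarbonate, buffered to pH 7.0 with 0.165 M MOPS. Conidial inoculum added to thawed plates. Incubated 48 h at 37°C, 95% humidity, plates unstacked. MIC taken as the lowest concentration with no visible growth. Growth also read at OD405 against conidium-free backgrounds, expressed as % of drug-free control. Run three times on separate days.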

Aspergillus flavus = assay: Antifungal activity against Aspergillus flavus by broth microdilution method; method in brief: as §1
Aspergillus fumigatus = assay: Antifungal activity against Aspergillus fumigatus by broth microdilution method; method in brief: as §1

Compound | MIC (Aspergillus terreus) [µg/mL] | EC50 (Aspergillus terreus) [µg/mL] | MIC (Aspergillus flavus) [µg/mL] | MIC (Aspergillus fumigatus) [µg/mL]
C[C@@H]1[C@H](O)[C@@H](C)/C=C/C=C/C=C/C=C/C=C/C=C/C=C/[C@H](O[C@@H]2O[C@H](C)[C@@H](O)[C@H](N)[C@@H]2O)C[C@@H]2O[C@](O)(C[C@@H](O)C[C@@H](O)[C@H](O)CC[C@@H](O)C[C@@H](O)CC(=O)O[C@H]1C)C[C@H](O)[C@H]2C(=O)O [AMPHOTERICIN B] | 0.5 (≈ 0.541 µM) | 0.44 (≈ 0.476 µM) | 0.5 (≈ 0.541 µM) | 0.5 (≈ 0.541 µM)
CC[C@H](C)C[C@H](C)CCCCCCCCC(=O)N[C@H]1C[C@@H](O)[C@@H](NCCN)NC(=O)[C@@H]2[C@@H](O)CCN2C(=O)[C@H]([C@H](O)CCN)NC(=O)[C@H]([C@H](O)[C@@H](O)c2ccc(O)cc2)NC(=O)[C@@H]2C[C@@H](O)CN2C(=O)[C@H]([C@@H](C)O)NC1=O [CASPOFUNGIN] | > 128 | 95.5 (≈ 87.4 µM) | > 128 | > 128
C[C@@H](c1ncncc1F)[C@](O)(Cn1cncn1)c1ccc(F)cc1F [VORICONAZOLE] | 0.25 (≈ 0.716 µM) | 0.23 (≈ 0.658 µM) | 0.25 (≈ 0.716 µM) | 0.25 (≈ 0.716 µM)
